# Source: paper PMC5413378 (Cancer research, 2017)
# Assays:
# [1] = test system: MDA-MB-231 xenograft model; test: MDA-MB-231 xenograft efficacy study; type: in vivo; conditions: for antitumor activity: IV; for weight loss or overt toxicity: MDA-MB-231 model
# Method in brief: (§1)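 SCID mice bearing MDA-MB-231 xenografts or serially passaged WHIM24 PDX tumours were randomised once tumours reached 80-200 mm3. Test compound was given IV in 10% PEG400: 3% Cremophor: 87% PBS, 3 times per week for 3 weeks. Tumour size and body weight were measured 2-3 times weekly. Volume was (length×width2)/2, and TGI used group medians. Data are mean ± SEM (n=7-8), with two-tailed t test versus vehicle.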
# TNBC cell lines [2] = test: CellTiter Glo cell viability assay in a panel of 13 TNBC cell lines; type: cell-based, human; conditions: for IC50: read-out: IC50 growth inhibition, in 9 of the 13 cell lines, 4 days
# BET proteins [3] = test: PD analysis in MDA-MB-231 xenograft tumors; type: in vivo, SCID mice; conditions: single dose 5 mg/kg, 1-3 h post drug exposure
# BET proteins [4] = test: PD analysis in MDA-MB-468 xenograft tumors; type: in vivo, SCID mice; conditions: single dose 5 mg/kg, 1-3 h post drug exposure
# [5] = PK analysis in MDA-MB-231 xenograft model; type: in vivo, mice; conditions: MDA-MB-231 model
# BRD2, BRD3 and BRD4 = test: BET protein depletion by immunoblotting in TNBC cell lines; type: cell-based, human; conditions: for effect on BET protein levels / concentration giving near-complete depletion of BRD2-4 proteins: TNBC cell lines; for effect on BET protein levels: immunoblotting
# [6] = PK analysis in MDA-MB-468 xenograft model; type: in vivo, mice; conditions: MDA-MB-468 model
# MCL1 = MCL1 expression by qRT-PCR and immunoblotting; type: cell-based, human; conditions: for expression of BRD2 and MCL1: MDA-MB-468 cells, 12 h immunoblotting, JQ1 2000 nM, dBET1 500 nM
# BRD4 = BRD4 (Mus musculus, UniProt Q9ESU6); test: BRD4 protein in mouse liver tissue; type: in vivo; conditions: single dose 5 mg/kg
# [7] = test system: MDA-MB-468 xenograft model; test: MDA-MB-468 xenograft efficacy study; type: in vivo, SCID mice; conditions: 10 mg/kg, IV, 3 times per week for 2-3 weeks
# [8] = Pharmacokinetics in WHIM24 tumor-bearing mice; type: in vivo; conditions: single dose 10 mg/kg, at 1 and 3 h; concentrations diminished rapidly
# [9] = test system: caspase-3 and poly(ADP-ribose) polymerase (PARP); test: Caspase-3 and PARP cleavage by immunoblotting; type: cell-based, human; conditions: as low as
# BET proteins [10] = test: Pharmacodynamic analysis in WHIM24 tumors; type: in vivo, SCID mice
# WHIM24 PDX model = test: WHIM24 PDX efficacy study; type: in vivo; conditions: for antitumor activity: 3 times per week for 3 weeks; for weight loss or apparent toxicity: WHIM24 model
# Method in brief: as §1
# [11] = test system: MDA-MB-453 xenograft model; test: MDA-MB-453 xenograft efficacy study; type: in vivo; conditions: for weight loss or apparent toxicity: MDA-MB-453 model
# Method in brief: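 Five million MDA-MB-453 cells were implanted subcutaneously in SCID mice, which were randomised at tumour size 80-200 mm3. Dosing was IV in 10% PEG400: 3% Cremophor: 87% PBS, or oral in 2% TPGS: 98% PEG200. Tumours and body weight were measured every 2-3 days. Volume was (length×width2)/2, and TGI (%) = (Vc-Vt)/(Vc-Vo)×100 using medians. Two-tailed t test versus vehicle; n=7-8.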
# MDA-MB-468 cells = test: Proteomic profiling; type: cell-based, human; conditions: 2 h
# TNBC cell lines [12] = type: cell-based, human
# normal mouse tissues = test: Toxicity in immune-competent Balb/c mice; type: in vivo; conditions: 5 mg/kg intravenously, daily, 5 days a week for 2 weeks
# Method in brief: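 Immune-competent Balb/c mice received test compound intravenously, daily, 5 days a week for 2 weeks. Animals were sacrificed at the end of treatment, and tissues were examined for damage.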
# TNBC cell lines [13] = test: Annexin V-PI apoptosis flow cytometry analysis; type: cell-based, human
# BET proteins [14] = test: Binding to BET proteins
smiles,measurement,setting,value
CCn1nc(C2CC2)cc1Nc1nc(C(=O)NCCCCCc2cccc3c2CN(C2CCC(=O)NC2=O)C3=O)nc2[nH]c3cc(-c4c(C)noc4C)c(OC)cc3c12 (stereo not drawn) [BETd-260],antitumor activity,"[1]; 5 mg/kg, 3 times per week for 3 weeks, compared with BETd-246 at 10 mg/kg",much stronger antitumor activity than BETd-246
same,weight loss or overt toxicity,[1],Neither BETd-246 nor BETd-260 caused significant weight loss
same,times more potent than BETd-246 in growth inhibition,TNBC cell lines [2]; TNBC cells,2-7 times
same,BET protein levels in xenograft tumors,BET proteins [3],effectively reduced BET protein levels
same,BET protein levels in xenograft tumors,BET proteins [4],effectively reduced BET protein levels
same,drug exposure in plasma and xenograft tumor tissue,[5],much higher than that of BETd-246
same,effect on BET protein levels,"BRD2, BRD3 and BRD4",potently depleted BET proteins at low nanomolar concentrations
same,drug exposure in plasma and xenograft tumor tissue,[6],much higher than that of BETd-246
Cc1sc2c(c1C)C(c1ccc(Cl)cc1)=N[C@@H](CC(=O)OC(C)(C)C)c1nnc(C)n1-2 [JQ1],expression of BRD2 and MCL1,MCL1,increased expression of BRD2 and MCL1
CCn1nc(C2CC2)cc1Nc1nc(C(=O)NCCCOCCOCCOCCCNc2cccc3c2C(=O)N(C2CCC(=O)NC2=O)C3=O)nc2[nH]c3cc(-c4c(C)noc4C)c(OC)cc3c12 (stereo not drawn) [BETd-246],BRD4 protein in mouse liver tissue,BRD4,effectively reduce BRD4 protein
same,antitumor activity,[7],no antitumor activity
same,drug exposure in plasma and WHIM24 tumors,[8],reasonable drug exposure
same,antitumor activity,"[1]; 10 mg/kg, 3 times per week for 2-3 weeks",very limited
same,weight loss or overt toxicity,[1],Neither BETd-246 nor BETd-260 caused significant weight loss
same,lowest concentration giving profound cleavage of caspase-3 and PARP,[9],10 nM
same,IC90,TNBC cell lines [2]; in 7 of the 13 cell lines,< 0.1 µM
same,IC50,TNBC cell lines [2],< 0.01 µM
same,MCL1 protein levels in tumors,BET proteins [10]; as early as 3 h after treatment,markedly reduced
same,duration of BET protein reduction in tumors,BET proteins [10]; single IV dose 10 mg/kg,at least 9 h
same,reduction of the levels of BET proteins in tumors,"BET proteins [10]; single IV dose 10 mg/kg, as early as 1 h",> 80%
same,antitumor activity,"WHIM24 PDX model; 5 mg/kg, IV",effectively inhibited WHIM24 tumor growth
same,antitumor activity,"WHIM24 PDX model; 10 mg/kg, during treatment",partial tumor regression
same,weight loss or apparent toxicity,WHIM24 PDX model,Neither BETi-211 nor BETd-246 caused significant weight loss
same,drug exposure in plasma and xenograft tumor tissue,[5],very limited drug exposure
same,weight loss or apparent toxicity,[11],No significant weight loss
same,"decrease of BRD2, BRD3 and BRD4 protein levels","MDA-MB-468 cells; 100 nM, MDA-MB-468, p<0.05, only proteins decreased out of ~5500 quantified",≥ 2 fold
same,"synergy in combination with BM-1197, ABT-263 and A-1155463",TNBC cell lines [12]; in 6 of the 7 cell lines,Modest to strong synergy
same,strong synergistic induction of apoptosis in combination with ABT-199,TNBC cell lines [12]; panel of TNBC cell lines,only observed in MDA-MB-468
same,concentration giving near-complete depletion of BRD2-4 proteins,"BRD2, BRD3 and BRD4; 1 h treatment",30 to 100 nM
same,concentration giving near-complete depletion of BRD2-4 proteins,"BRD2, BRD3 and BRD4; 3 h treatment",10 to 30 nM
same,drug exposure in plasma and xenograft tumor tissue,[6],very limited drug exposure
same,toxicity in normal mouse tissues,normal mouse tissues,no significant toxicity
same,lowest concentration giving significant down-regulation of MCL1 mRNA,"MCL1; as low as, MDA-MB-468, 8 h, qRT-PCR",10 nM
"O=C1CCC(N2C(=O)c3ccccc3C2=O)C(=O)N1 (stereo not drawn) [Thalidomide, thalidomide, reference compound]",effect on apoptosis induction and cell proliferation,TNBC cell lines [13]; alone,no significant effect
same,effect on BET protein levels,"BRD2, BRD3 and BRD4",no significant effect
"Cc1sc2c(c1C)C(c1ccc(Cl)cc1)=N[C@@H](CC(=O)NCCCCNC(=O)COc1cccc3c1C(=O)N(C1CCC(=O)NC1=O)C3=O)c1nnc(C)n1-2 (stereo partly drawn) [dBET1, reference compound]",BET protein depletion,"BRD2, BRD3 and BRD4; 500 nM, MDA-MB-468 cells, 12 h",effectively depleted BET proteins
same,expression of BRD2 and MCL1,MCL1,downregulated MCL1 expression
CCn1nc(C2CC2)cc1Nc1nc(COC)nc2[nH]c3cc(-c4c(C)noc4C)c(OC)cc3c12 [BETi-211],apoptosis induction,"TNBC cell lines [13]; 1000 nM, 48 h treatment",3-25%
same,growth inhibition,"TNBC cell lines [2]; at 2.5 μM, achieved in 2 of the 13 cell lines",≥ 90%
same,IC50,TNBC cell lines [2],< 1 µM
same,weight loss or apparent toxicity,WHIM24 PDX model,Neither BETi-211 nor BETd-246 caused significant weight loss
same,tumor growth inhibition,"[11]; 50 mg/kg, daily, 5 days a week for 2 weeks",failed to achieve tumor growth inhibition
same,weight loss or apparent toxicity,[11],No significant weight loss
same,increase of BRD2 protein level,"MDA-MB-468 cells; 1000 nM, MDA-MB-468",2 fold
same,synergism with either BM-1197 or ABT-263,TNBC cell lines [12],No clear synergism
same,effect on BET protein levels,"BRD2, BRD3 and BRD4",did not degrade BET proteins
same,Ki,BET proteins [14],< 0.001 µM
same,"times more potent than RX-37, JQ-1, OTX-015 or IBET-762",BET proteins [14],10-100 times
